Source: PubChem BioAssay
An excerpt weighted towards active compounds, which were near 3.5% of everything screened.
MrgX1 antag: antagonists of human MrgX1 receptor, primary screen, HEK293 cells, Fluo-4 calcium flux | BAM8-22 antagonism; active compounds read low | AID 588676, 2011 | B-score at 10 µM | 1.3% of 310,000 active;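 active means calcium-response B-score plate-corrected more than 3 library SD below zero, starting fluorescence within 5 deviations, no agonist response on first addition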;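 further: peak minus trough fluorescence over baseline after final BAM8-22 challenge near maximal dose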
Target sequence (Q96LB2 whole entry, looked up): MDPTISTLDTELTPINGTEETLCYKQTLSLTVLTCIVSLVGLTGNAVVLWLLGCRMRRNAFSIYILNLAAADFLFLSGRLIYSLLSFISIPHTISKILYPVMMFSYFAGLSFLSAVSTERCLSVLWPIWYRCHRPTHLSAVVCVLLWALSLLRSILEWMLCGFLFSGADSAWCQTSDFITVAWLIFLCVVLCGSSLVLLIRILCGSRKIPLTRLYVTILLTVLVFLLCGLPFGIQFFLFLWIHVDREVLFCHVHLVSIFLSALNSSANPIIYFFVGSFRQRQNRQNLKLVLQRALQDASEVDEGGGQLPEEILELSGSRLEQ
MrgX1 PAM: positive allosteric modulators of MrgX1, primary screen, HEK293 cells, Fluo-4 calcium flux; AID 588675, 2011; 0.63% of 310,000 active; B-score at 10 µM; FDSS; active compounds read high; Mas-related G-protein coupled receptor member X1 (Homo sapiens), Q96LB2;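 active means plate-corrected calcium response at least 3 library SD above typical, normal starting fluorescence, not activating the receptor alone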;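 further: compound read alongside a low EC10 to EC30 dose of BAM8-22 agonist; peak minus trough fluorescence over baseline measured at the second addition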
RGS4 act: RGS4 potentiators or activators, primary screen, cell-based, HEK293 M3R inducible RGS4, calcium flux. 0.92% of 310,000 active. carbachol calcium flux Fluo4; active compounds read low. B-score at 10 µM. AID 463111, 2010;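 active means B-score of the integrated calcium signal more than 4 SD below the library mean, with starting fluorescence not abnormally high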;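 further: negative B-score means reduced calcium response which marks RGS4 activation or potentiation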
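Assay system: Inducible-RGS4 HEK293 cells carrying M3 receptor | Schedule: Compound preincubation 20 min at room temperature before agonist | Signal: Kinetic calcium fluorescence imaging with Fluo4-AM dye, 2 µM | Read-out basis: B score from integrated fluorescence ratio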
MrgX1 ag: agonists of human MrgX1 receptor, primary screen, HEK293 cells, Fluo-4 calcium flux; B-score at 10 µM; AID 588627, 2011; 0.44% of 310,000 active; Fluo-4 calcium fluorescence, agonist mode; active compounds read high;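 active means calcium response B-score plate-corrected fluorescence ratio at least 3 library SD, with starting fluorescence B-score inside 5 SD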
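times = overnight plating, then 30 min 37 °C plus 30 min room-temperature dye loading | assay system = stable human MrgX1 HEK293 cell line | input = fifteen thousand cells per well | signal = kinetic calcium dye fluorescence, Fluo-4 NW | dosing = compound delivered in addition one of three | read-out = B-scored fluorescence response ratio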
RGS4 inh: RGS4 inhibitors, primary screen, cell-based, HEK293 M3R inducible RGS4, calcium flux; B-score at 10 µM; 0.45% of 310,000 active; Fluo-4 calcium flux; active compounds read high; triggered by carbachol at its EC20;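 active means B-score, a plate-corrected calcium signal, over three deviations above library mean, with baseline fluorescence within five deviations of library mean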;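 further: RGS4 expression induced by doxycycline in cells with stable M3 receptor; B-score is computed from the integrated fluorescence ratio over baseline after carbachol; higher B-score means a larger calcium signal and so more RGS4 inhibition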
Target sequence (P49798 whole entry, looked up): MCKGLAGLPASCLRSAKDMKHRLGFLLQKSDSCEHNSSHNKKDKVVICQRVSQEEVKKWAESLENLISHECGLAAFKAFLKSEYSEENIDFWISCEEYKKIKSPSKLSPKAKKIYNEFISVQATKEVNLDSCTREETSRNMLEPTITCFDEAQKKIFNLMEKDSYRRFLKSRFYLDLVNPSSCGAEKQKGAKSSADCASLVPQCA
RGS4 act valid: reduced carbachol calcium response, RGS4-induced M3R cells, confirmation, RGS4 activator project, cell-based, HEK293 M3R/RGS4 inducible, calcium flux, duplicate. shares compounds with RGS4 act. 89% of 1,100 active. carbachol calcium flux Fluo4. inhibition, % at 10 µM;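 active means inhibition above 3 SD of the buffer control wells, cut at about 41% in these data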;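 further: signal is the integrated peak-minus-minimum Fluo4 fluorescence over baseline ratio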
RGS4 act ctr: RGS4 activator counter-screen hit in non-induced cells; AID 602283; inhibition, % at 10 µM; shares compounds with RGS4 act; HEK293 M3R non-induced RGS4, Fluo4 calcium flux; after carbachol challenge at its EC90; 82% of 1,100 active;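 active means inhibition exceeding 3 SD of buffer-only control wells, cut at about 26% in these data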;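 further: percent drop in integrated peak-minus-baseline over baseline Fluo4 ratio after carbachol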
* = called active by the depositor; i = inactive; / = not tested or not shown.

SMILES	MrgX1 antag	MrgX1 PAM	RGS4 act	MrgX1 ag	RGS4 inh	RGS4 act valid	RGS4 act ctr
S=C1NC2=C(CCC/C2=C\c2ccccc2)C(c2ccccc2)N1 (stereo not given)	i	i	i	i	i	/	/
O=C1/C(=C/c2cccs2)SC(=S)N1NS(=O)(=O)c1ccccc1	i	i	i	i	i	/	/
Cc1ccc(C2(c3noc(CN4CCC(C(=O)N5CCOCC5)CC4)n3)CCCC2)cc1	i	i	i	i	i	/	/
Cc1ccc(OCC(=O)Nc2ccc(CN3CCCCC3)cc2)c(C)c1	i	i	-9.9*	i	i	66*	84*
O=c1c2ccccc2nc(/C=C/c2cccnc2)n1CCc1ccccc1	i	i	-9.7*	i	i	56*	0
CN1C(=O)c2ccc(NC(=O)c3ccc(Cl)cc3Cl)cc2C1=O	i	i	i	i	i	/	/
O=C(O)[C@@H]1Cc2ccccc2N1	i	i	i	i	i	/	/
CC(NC(=O)C1CCCN1S(=O)(=O)c1cccc2cccnc12)c1ccccc1 (stereo not given)	i	i	i	i	i	/	/
CC(c1nccs1)N(C)c1nc2nonc2nc1N(C)C (stereo not given)	i	i	i	i	i	/	/
Cc1cc(C)c2nc(N3CCC(C(=O)NCCCN4CCCC4=O)CC3)sc2c1	i	i	i	i	i	/	/
O=C(NC(=S)Nc1ccc(F)c(Cl)c1)C1CC1	i	i	i	i	i	/	/
O=C(CN(Cc1ccccc1)S(=O)(=O)c1ccc(F)cc1)NCc1ccccn1	i	i	i	i	i	/	/
OCCN1CCN(CC/C=C2/c3ccccc3CSc3ccccc32)CC1	i	i	i	i	i	/	/
O=C(NC1CCCCC1)C(c1ccccc1)N1CCCC1 (stereo not given)	i	i	-8.8*	i	i	94*	64*
O=C(CSc1nc(-c2ccccc2Cl)ns1)c1ccc(Cl)cc1	i	i	-8.2*	i	i	77*	41*
CCOC(=O)C1(CCOc2ccccc2)CCN(Cc2cccn2-c2ncccn2)CC1	i	i	-8.1*	i	i	54*	84*
O=C(c1cc(-c2ccccc2Cl)nc2ccccc12)N1CCC1	i	i	i	i	i	/	/
Cc1cc(Cl)c(S(=O)(=O)N2CCN(c3ccccn3)CC2)cc1OCC(=O)NC1CCCCC1	i	i	-8*	i	i	92*	75*
CCN1CCN(c2ncnc3scc(-c4ccc(C)c(C)c4)c23)CC1	i	i	-9.2*	i	i	92*	87*
CC1(C)CC2CC(C)(CN2C(=O)c2ccc([N+](=O)[O-])cc2[N+](=O)[O-])C1 (stereo not given)	i	i	i	i	i	/	/
COc1ccc(CC(=O)N2CCN(S(=O)(=O)c3cccs3)CC2)cc1OC	i	i	i	i	i	/	/
CCSc1nnc(NC(=O)C(NC(=O)c2ccc(Cl)cc2)C(C)C)s1 (stereo not given)	i	i	-9.4*	i	i	0	0
COc1ccc(-c2csc3ncnc(N4CCN(Cc5ccccc5)CC4)c23)cc1	i	i	-7.7*	i	i	0	0
Cc1ccccc1Cc1c(C)nc2nc(SCC(=O)NCCCN3CCCC3)nn2c1C	i	i	-8.7*	i	i	72*	37*
c1csc(-c2ccc3ccccc3n2)c1	i	i	i	i	i	/	/
SMILES	MrgX1 antag	MrgX1 PAM	RGS4 act	MrgX1 ag	RGS4 inh	RGS4 act valid	RGS4 act ctr
CCCCN(CCCC)S(=O)(=O)c1ccc(NC(=O)c2ccc([N+](=O)[O-])cc2Cl)cc1	i	i	-11*	i	i	86*	60*
O=C(COc1ccccc1)Nc1ccccc1N1CCN(c2ccc(F)cc2)CC1	i	i	-9.1*	i	i	61*	0
CCCCOc1ccc(C(O)C(CN2CCCCC2)c2ccccc2)cc1 (stereo not given)	i	i	-7.6*	i	i	58*	84*
CCCCC(CC)C(=O)Oc1ccc(O)c(C(C)(C)C)c1 (stereo not given)	i	i	-7.7*	i	i	92*	87*
CCc1c(C)[nH]c2c1C(=O)C(CN1CCOCC1)CC2 (stereo not given)	i	i	i	i	i	/	/
CCOc1ccc2[nH]cc(C(=O)NCc3ccccc3)c(=O)c2c1	i	i	i	i	i	/	/
C/C(=C\C=C(C#N)C#N)c1cc(C#N)c(N)o1	/	/	-8.3*	/	i	62*	57*
COc1ccc(OC)c(-c2csc(NC(=O)c3ccc(F)cc3)n2)c1	i	i	-8.3*	i	i	82*	52*
Cc1ccc(C(C)NC(=S)NC2CCCCC2)c(C)c1 (stereo not given)	i	i	i	i	i	/	/
S=c1[nH]nc(-c2ccc(Cl)cc2Cl)n1-c1ccccc1	i	i	i	i	i	/	/
COc1ccccc1/C=C/C=C(\C#N)C(=O)NC(C)c1ccccc1 (stereo not given)	i	i	i	i	i	/	/
CN(C)C(CNC(=O)c1cnc(Cl)c(Cl)c1)c1ccccc1 (stereo not given)	i	i	i	i	i	/	/
O=c1[nH]c(NCCO)nc2c1C1(CCCCC1)Cc1ccccc1-2	i	i	/	i	/	/	/
CN1CCN(CC(=O)Nc2c(C(=O)c3ccccc3)oc3ccccc23)CC1	i	i	-10*	i	i	70*	27*
CC(NC(=O)Cn1cc([N+](=O)[O-])cn1)c1ccc(C(C)(C)C)cc1 (stereo not given)	i	i	i	i	i	/	/
CCOc1ccc(S(=O)(=O)NCc2ccccn2)c(C)c1C	i	i	i	i	i	/	/
